Bioassay records from PubChem.
Apaf-1 act – activators of human Apaf-1 apoptosome. Apaf-1 apoptosome caspase-3 activation, DEVD-Rh110 fluorescence; active compounds read low. activity change, negative = activation, % at 20 µM. actives 0.31% (n = 330,000);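 active = activity change at or below -40% at 20 µM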
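Material: reconstituted apoptosome of Apaf-1, cytochrome c, caspase-9, procaspase-3; times: 30 min preincubation, 50 min reaction, room temperature; measured by: fluorescence, 540 nm emission, 480 nm excitation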
Rh110 interf act – interferes with Rh110 fluorescence, flagging false Apaf-1 activators | shares compounds with Apaf-1 act | fluorescence interference (activity change), % at 20 µM, hits read low | Rh110 fluorescence interference, quenched caspase reaction, Ex480/Em540 | 980 tested, under 10 active;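 active = mean activity change at or below -40% when tested at 20 µM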
Apaf-1 act conf – confirmation of human Apaf-1 activators; AID 504617; shares compounds with Apaf-1 act; actives 5% (n = 980); reconstituted apoptosome caspase-3 activity, DEVD-Rh110 fluorescence; active compounds read low; activity change, negative = activation, % at 20 µM;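 active = mean activity change at or below -40%, meaning activation of 40% or more, at 20 µM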
Apaf1 act interf – Apaf-1 activator counter-screen fluorescence artifact; shares compounds with Apaf-1 act; fluorescence interference counterscreen, Apaf-1 activator assay; EC50, µM; 55 tested, under 10 active; AID 588592; call rule not given here
* = called active by the depositor; . = no result given. Not all results are given here.

SMILES	Apaf-1 act	Rh110 interf act	Apaf-1 act conf	others
COc1ccc(-n2nc(C(=O)NCC(=O)NC3CCCC(C)C3C)c3ccccc3c2=O)c(OC)c1 (stereo not given)	55.1	.	.
Cc1ccc2[nH]c3c(c2c1)CN(C(=O)CN1CCN(c2cccc(C)c2C)CC1)CC3	42.6	.	.
OC1C(O)C(O)C(O)C(O)C1O (stereo not given)	-0.7	.	.
Oc1c(Br)cc(C=Nc2ccc3nc(-c4ccccc4)[nH]c3c2)c(O)c1Br	64.9	.	.
CCOC(=O)N1CCN(c2cc(NCCC(=O)O)c3c4c(onc24)-c2ccccc2C3=O)CC1	75.2	.	.
COc1ccc(OCc2nnc(SCC(=O)NC3CC3)n2C)cc1	-96.5*	-2.5	8.4
Fc1cccc(CCN2CCNC[C@H]2Cc2cccc3ccccc23)c1	43.0	.	.
Cc1cccc(/C=N/NC(=O)C(C)Nc2cccc3ccccc23)n1 (stereo not given)	90.9	.	.
Nc1nc(SCC(=O)Nc2cc(-c3ccccc3)nn2-c2ccccc2)n[nH]1	-41.2*	7.5	4.7
COc1cc(Cn2c(N)c(C#N)c3nc4ccccc4nc32)cc(OC)c1	57.9	.	.
CCOc1ccc2nc(NC3=NC(c4ccc(OC)cc4)CC(=O)N3)nc(C)c2c1 (stereo not given)	78.5	.	.
COc1ccc(C(=O)Nc2nc3c(s2)Cc2cc(OC)ccc2-3)cc1	96.6	.	.
Nc1c(C(=O)NCc2ccco2)c2nc3ccccc3nc2n1CCc1ccccc1F	61.4	.	.
COC(=O)C1=C(C)NC(C)=C(C(=O)OC(C)C)C1c1cccc2nonc12 (stereo not given)	-207.2*	1.0	7.5
Oc1c(Br)cc(Br)cc1C=Nc1cccc2ncccc12	96.6	.	.
CN1CCN(c2ccc(S(=O)(=O)N3CCCCC3)cc2NC(=O)/C=C/c2ccc(Cl)c([N+](=O)[O-])c2)CC1	51.2	.	.
O=C(NCCCN1CCc2ccccc2C1)C1CCN(c2nnc(-n3cccc3)s2)CC1	51.3	.	.
CC1=NN(c2ccc(C(=O)O)c(N)c2)C(=O)C1	62.1	.	.
O=C(COC(=O)/C=C/c1ccc(OC(F)F)cc1)NC1CCCCCC1	-64.2*	7.2	11.7
CCOC(CNc1ncnc2c1cnn2C)OCC	-142.7*	-0.4	6.2
CCc1ccc2cccc3c2c1N=CN3C	86.6	.	.
O=C1CSC(c2cccnc2)N1CC1CC1 (stereo not given)	-112.2*	0.7	13.2
COc1cc(/C=N/N=C2/C(=O)Nc3ccccc32)ccc1O	-445.1*	8.1	19.5
Cn1c(=O)nc2n(Cc3ccccc3)c3ccccc3cc-2c1=O	-172.3*	2.4	14.2
COc1ccc(-c2oc3ncnc(NCCN4CCOCC4)c3c2-c2ccc(OC)cc2)cc1	42.1	.	.
SMILES	Apaf-1 act	Rh110 interf act	Apaf-1 act conf	others
NC(=O)c1ccc(N=C2C(=O)Nc3ccc([N+](=O)[O-])cc32)cc1	55.8	.	.
CCOc1ccccc1OCCC(=O)NNC(=O)Cn1nc(C)cc1C	-81.5*	5.4	9.4
O=C(N/N=C/c1[nH]c2ccccc2c1Cl)c1cccc(Br)c1	-71.9*	11.6	11.4
C=CCN(CC=C)Cc1c(O)ccc2c1oc(=O)c1ccccc12	46.8	.	.
O=C(c1ccc(OCCN2CCCCC2)cc1)c1c(-c2ccc(O)cc2)sc2cc(O)ccc12	46.9	.	.
CC(C)(C)c1cc(C(=O)N/N=C/c2ccc(-c3ccccc3[N+](=O)[O-])o2)n[nH]1	41.9	.	.
CCCCC(CCC(=O)Nc1cc([N+](=O)[O-])ccc1O)C(=O)O (stereo not given)	-227.0*	11.1	20.5
Cc1ccc(C)c(NC(=S)NCCN(C2CCCCC2)C2CCCC2)c1	-73.1*	-1.3	12.6
O=C(Nc1ccc2c(c1)OCO2)[C@@H]1[C@@H]2C(=O)N(C3CCCCC3)C(=O)[C@@H]2C2c3ccccc3C=CN21 (stereo not given in full)	42.5	.	.
Cc1cc(C)c2nc(N(CCCN(C)C)C(=O)c3ccc4c(c3)CCCC4)sc2c1	42.2	.	.
COc1ccc(/C=N/NC(=O)c2nn(-c3ccc(Cl)cc3)c(=O)c3c(N)scc23)cc1	53.8	.	.
O=C(Nc1ccccc1)Oc1ccc[nH]c1=O	60.6	.	.
COc1ccc(NC(=O)CN2C(=O)S/C(=C/c3cccn3-c3ccc(C(=O)O)cc3)C2=O)cc1	-239.7*	.	.
CN(C)c1cc(N/N=C/c2ccccc2C(F)(F)F)nc(N(C)C)n1	56.2	.	.
OCCNC(=S)Nc1ccc2nsnc2c1	96.9	.	.
O=C(Cn1cc(S(=O)(=O)Cc2ccccc2)c2ccccc21)N1CCOCC1	-232.7*	6.3	3.6
COc1ccc(Cn2c(N)c(C#N)c3nc4ccccc4nc32)cc1OC	85.8	.	.
CN(Cc1ccc(Cl)c(Cl)c1)C(=O)c1cccc(S(=O)(=O)N2CCN(Cc3ccccc3)CC2)c1	71.8	.	.
CN(C1=C(NC(=O)c2ccccc2)C(=O)c2ccccc2C1=O)C1CCS(=O)(=O)C1 (stereo not given)	88.2	.	.
CCN1C(=NCCc2ccccn2)N[C@@H](c2cccc(C(F)(F)F)c2)C(C(=O)OC)=C1C	-114.4*	12.7	9.1
NC(=O)[C@@H]1CCCNc2c(I)cc([N+](=O)[O-])cc2C(=O)N[C@@H](CCCN=C(N)N)C(=O)N[C@@H](CCCN=C(N)N)C(=O)N1	40.8	.	.
O=C1C(NS(=O)(=O)c2cccs2)=C(N2CCN(c3cccc(C(F)(F)F)c3)CC2)C(=O)c2ccccc21	47.5	.	.
CCN(CCCNC(=O)CCn1c(=O)[nH]c2ccccc2c1=O)c1ccccc1	-504.9*	-1.1	12.7
O=C(c1ccc([N+](=O)[O-])o1)N(Cc1nnc(-c2ccccc2Cl)o1)C1CC1	51.0	.	.
S=c1[nH]nc(-c2ccncc2)n1/N=C/c1cn(-c2ccccc2)nc1-c1ccc(Cl)cc1	-59.2*	-0.6	-19.4
SMILES	Apaf-1 act	Rh110 interf act	Apaf-1 act conf	others
CCc1ccc2[nH]c(C(=O)Nc3ccc(Br)c(C)n3)cc2c1	-483.9*	2.8	13.3
C#CCOCCOCCOCCNc1nc(N2CCN(C(=O)CCCCCCCCCCNC(=O)Cn3cc(CCCCCN)nn3)CC2)nc(N2CCN(C(=O)CCCCCCCCCCNC(=O)[C@@H](CCC(=O)O)n3cc(CCCCCN)nn3)CC2)n1	58.8	.	.
CCOC(=O)N1CCC(NC(=O)c2ccc3c(c2)sc2nc(-c4ccc(OC)cc4)cn23)CC1	43.7	.	.
COC(=O)C1=C(C)N(Cc2ccccc2)C(=NCC(C)C)N[C@H]1c1cccc(C(F)(F)F)c1	58.0	.	.
CCC1Oc2ccccc2N(CC(=O)NC2CCCCC2C)C1=O (stereo not given)	-224.4*	6.6	14.7
O=C(NN=c1c(=O)c2ccccc2c1=O)c1ccccc1	96.4	.	.
Cc1cccc(NC(=O)CN(C)S(=O)(=O)c2cccc3cccnc23)c1C	-164.1*	5.9	2.7
O=C1C(Cl)=C(NCCN2CCCCC2)C(=O)c2ccccc21	67.8	.	.
O=C(NCCCN1CCOCC1)c1c(O)c2cc(Br)cc(Br)c2[nH]c1=O	-56.8*	-9.0	10.6
Cc1ccc2nc(-c3ccc(NC(=S)NC4CC(C)(C)NC(C)(C)C4)cc3)sc2c1	50.3	.	.
COCCNC(=O)c1c[nH]c2ccc(S(=O)(=O)N(C)c3ccc(C)c(C)c3)cc2c1=O	-68.0*	18.8	19.0
